Neddyl block = blocks human cullin neddylation; TR-FRET cullin neddylation, biochemical; hit rate 0.58% among 360,000; calls only at 25 µM; AID 651699; P61081+Q13564; in the data active = inhibition above about 36%
NR2E3 ag-1 = NR2E3 (human) agonism; AID 2300; Q9Y5X4; hit rate 0.12% among 320,000; GST-NR2E3/biotin-RetCOR TR-FRET, 1536-well; inhibition of corepressor binding, % at 4.78 µM;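 active = percent inhibition above the cutoff of mean plus 3 SD of all tested compounds, set per screening campaign, cut at about 20% in these data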;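 also: 0% = DMSO wells and 100% = biotin wells as full block of FRET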
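Material: NR2E3–RetCOR corepressor complex | Quantity: 1.35 nM GST-tagged NR2E3 final | Schedule: 5 h at 4 °C | Replication: Singlicate compound wells | Reagent: RetCOR corepressor, biotinylated, 7 nM | Controls: Biotin wells as high control, 0.6% DMSO wells as low control | Signal: TR-FRET, Eu(K)-anti-GST donor, streptavidin-D2 acceptor, ex 340, em 617/671 nm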
PG9 Ab binder = PG9 antibody binding by small molecule | TR-FRET gp120-PG9 antibody binding | inhibition, % at 6.7 µM | hit rate 0.43% among 360,000 | AID 624416; in the data active = inhibition above about 8.5%
NR1D1 modulator = modulates human Rev-erb alpha binding to DNA; hit rate 0.79% among 370,000; Rev-erbα–FITC-DNA binding, fluorescence polarization, 90 min; activity, % at 10 µM;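 active = activity above about 14%, limit read from the data; passing the limit was not always enough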;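 also: 0% = DMSO wells with 35 nM protein and 100% = DMSO wells with 750 nM protein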
Target sequence (P20393 whole entry, looked up): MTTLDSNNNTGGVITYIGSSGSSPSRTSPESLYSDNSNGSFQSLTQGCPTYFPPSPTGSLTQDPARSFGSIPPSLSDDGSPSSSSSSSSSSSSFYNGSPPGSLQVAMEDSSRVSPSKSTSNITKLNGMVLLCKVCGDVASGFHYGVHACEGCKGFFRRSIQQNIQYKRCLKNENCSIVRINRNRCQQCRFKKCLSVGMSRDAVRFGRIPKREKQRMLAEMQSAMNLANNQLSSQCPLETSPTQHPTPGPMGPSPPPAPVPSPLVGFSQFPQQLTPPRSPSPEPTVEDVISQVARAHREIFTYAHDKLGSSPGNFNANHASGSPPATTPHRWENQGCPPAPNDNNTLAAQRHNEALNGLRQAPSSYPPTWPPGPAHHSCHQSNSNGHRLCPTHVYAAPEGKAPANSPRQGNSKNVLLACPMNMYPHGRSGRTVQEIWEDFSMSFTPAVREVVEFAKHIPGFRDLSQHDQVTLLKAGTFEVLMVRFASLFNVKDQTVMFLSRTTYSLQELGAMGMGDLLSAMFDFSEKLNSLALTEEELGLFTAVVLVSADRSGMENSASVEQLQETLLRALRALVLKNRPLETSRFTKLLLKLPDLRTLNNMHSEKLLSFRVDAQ
NR2E3 ag-2 = agonists of human NR2E3 nuclear receptor; Q9Y5X4; CHO-S Gal4-NCOR/VP16-NR2E3 two-hybrid, luciferase; inhibition of corepressor binding, % at 3.98 µM; hit rate 0.35% among 360,000;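 active = inhibition above the mean of all tested compounds plus 3 SD, cut at about 70% in these data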;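 also: 0% = DMSO with NR2E3 transfected cells and 100% = cells lacking NR2E3 construct; higher means lower luciferase signal from less NR2E3 corepressor binding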
Neddyl inh conf = cullin neddylation inhibition, confirmation | shares compounds with Neddyl block | TR-FRET cullin neddylation biochemical assay | calls only at 25 µM | hit rate 13% among 1,800 | AID 652217; in the data active = inhibition above about 40%;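 also: neddylation substrate is the cullin 1 ring ligase complex with SKP2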
Numbers without * were called inactive; i = inactive; x = not tested or not shown; + = active, no number. Hits are enriched below; roughly 2% of the tested compounds scored in any of these assays.

SMILES	Neddyl block	NR2E3 ag-1	PG9 Ab binder	NR1D1 modulator	NR2E3 ag-2	Neddyl inh conf
Brc1ccc(-c2ccc(/C=N/Nc3nc(N4CCOCC4)nc(N4CCOCC4)n3)o2)cc1	+	4	-2	-5	-6	i
CCc1cc2c(=O)c(-c3nc4ccccc4n3C)c(COCC(=O)O)oc2cc1OC(=O)C(C)(C)C	i	-3	-2	0	6	x
COCCCN(Cc1cc(OC)c(OC)c(OC)c1)C(=S)Nc1cccc(Cl)c1	i	x	0	8	6	x
O=C1c2ccccc2NC(c2ccccn2)N1c1ccc(Cl)cc1 (stereo not given)	+	3	-1	-1	-84	x
COc1ccc(C(C(=O)NCc2ccccc2)N(C(=O)c2snc(C(N)=O)c2N)c2ccccc2OC)cc1OC (stereo not given)	+	1	0	-1	-10	x
O=C(Nc1ccc2c(c1)C(=O)NC2=O)c1ccc(S(=O)(=O)N2CCCC2)cc1	+	1	4	4	-35	i
COc1ccc2oc(C(=O)NC(C)(C)C)c(C)c2c1	+	-2	1	-3	-71	i
Cc1cc(=O)oc2cc(OCC(=O)N3CC(=O)Nc4ccccc43)c(Cl)cc12	+	-1	0	-2	-10	i
CC(=O)c1sc(-c2ccc(F)cc2)cc1NS(=O)(=O)c1ccccc1	+	-3	-1	0	1	i
COc1ccc(CCNS(=O)(=O)c2ccc(N3CCCC3=O)cc2)cc1	i	2	1	-5	25	x
O=C(CSc1nnc2ccc(-c3ccccc3)nn12)NCC1CCCO1 (stereo not given)	+	-1	-1	-5	-12	+
CCOCCN1CCN(c2c(C)c(C)nc3cc(-c4cc(OC)cc(OC)c4)nn23)CC1	+	1	1	0	-28	i
O=S1(=O)CC(N2CCN(CCO)CC2)CN1Cc1cn(Cc2ccccc2C(F)(F)F)nn1 (stereo not given)	i	x	1	-5	-4	x
Clc1cccc(CN2CCc3c([nH]c4ccccc34)C2)c1	+	2	0	-2	-20	i
O=S(=O)(Nc1nc2ccccc2nc1NCC1CCCO1)c1ccccc1 (stereo not given)	+	0	-1	6	1	i
COc1ccc2c(c1)c(=O)oc1c(C)c(OC(C)C(=O)N[C@@H](Cc3c[nH]c4ccc(O)cc34)C(=O)O)ccc12 (stereo not given in full)	+	2	-3	-7	11	x
O=C(C1=C(O)C(=O)N(Cc2ccco2)C1c1cccs1)c1cccs1 (stereo not given)	i	10	3	22	13	x
COC(=O)C1CN(Cc2cn(CCOC(C)=O)nn2)CCS(=O)(=O)N1Cc1ccccc1 (stereo not given)	x	x	x	-3	x	x
O=C(NCC1CCN(C(=O)C(=O)c2cc3ccccc3o2)CC1)c1ccc2c(c1)OCCCO2	x	x	-2	-5	x	x
O=C1COc2ccc(C(=O)COC(=O)Cc3c(F)cccc3Cl)cc2N1	i	x	0	0	-21	x
Cc1cc(C(=O)COC(=O)c2ccc(N)c([N+](=O)[O-])c2)c(C)n1Cc1ccc2c(c1)OCO2	i	-3	0	2	-40	x
Cc1ccc(C(=O)N/N=C\c2ccc(-c3ccc(Cl)c(Cl)c3)o2)cn1	+	-2	-2	7	-21	i
Cc1ccc(C(=O)N2CCC[C@@H]2C(=O)N2CCC[C@H]2C(=O)NCc2ccccc2)cc1C	x	x	0	-5	x	x
COc1ccc(C2CC(c3ccc(OC)cc3)n3nc(NC(=O)c4ccco4)nc3N2)cc1 (stereo not given)	+	2	-4	-3	-22	i
CCOC(=O)c1cc(-c2ccc([N+](=O)[O-])cc2)nc2c1c(=O)[nH]c(=O)n2Cc1ccccc1	i	2	2	-28	-3	x
SMILES	Neddyl block	NR2E3 ag-1	PG9 Ab binder	NR1D1 modulator	NR2E3 ag-2	Neddyl inh conf
Cc1cc(=O)oc2cc(OCC(O)Cn3ccnc3)ccc12 (stereo not given)	+	2	0	-6	20	i
Cc1cc(C)c2c(NC(=O)CCl)nn(C)c2n1	+	5	0	4	-12	i
CN(C)C(=S)Oc1ccccc1C1SCCS1	i	x	1	9	2	x
Cc1ccc(CN2CCC[C@]3(N[C@H](c4ccc(C(F)(F)F)cc4)[C@@H]4C(=O)N(Cc5ccccc5)C(=O)[C@@H]43)C2=O)cc1	i	x	1	0	0	x
C=CCOc1cccc(C2/C(=C(/O)c3ccc(C)cc3)C(=O)C(=O)N2CCN2CCOCC2)c1 (stereo not given)	i	1	-2	2	-11	x
Cc1cc(=O)[nH]c(SCC(=O)c2ccc(C(C)C)cc2)n1	i	0	-1	0	-35	x
COCc1cc(C)nc2sc(C(=O)Nc3ccccc3C)c(N)c12	+	4	2	3	-17	x
CCCC(C(=O)NCCC(C)C)N(Cc1ccccc1)C(=O)c1snc(C(N)=O)c1N (stereo not given)	+	1	-1	6	-2	i
CC(C)NC(=O)C1(C)CCN1C(=O)c1ccccc1Oc1ccccc1 (stereo not given)	i	x	2	-3	5	x
O=C1Nc2ccc(S(=O)(=O)N3CCCCCC3)c3cccc1c23	i	0	2	-7	16	x
Cc1csc(NC(=O)c2ccc(COc3cccc(F)c3)o2)n1	x	x	x	-2	x	x
O=C(CSc1nnc(-c2ccc3c(c2)OCO3)n1-c1ccccc1)c1ccc(Cl)cc1	i	3	-2	4	-12	x
c1cncc(CNc2ncnc3ccc(-c4ccc5c(c4)OCO5)cc23)c1	+	x	0	0	6	i
CCOC(=O)N1CCN(C(=O)c2oc3ccc(S(=O)(=O)N(CC)CC)cc3c2C)CC1	i	1	0	-1	11	x
O=C(O)c1ccc2nc(-c3ccccc3)c(-c3ccccc3)nc2c1	i	-2	-2	-5	-5	x
COc1ccc(C(=O)Cn2c3ccccc3n3nc(CCC(=O)O)c(=O)nc23)cc1OC	+	3	-3	-1	-11	x
CC1CCCCC1NC(=O)CN1c2cccc3cccc(c23)S1(=O)=O (stereo not given)	+	2	-2	3	0	x
O=C(CCCCn1ccc(=O)[nH]c1=O)Nc1ccc(O)c(C(=O)O)c1	+	x	-1	1	7	x
COc1ccc([C@H]2CN(CCc3ccccc3)C(=O)[C@@H]2CC(=O)Nc2ccccc2)cc1	i	x	0	-4	-11	x
CCN(CC)c1ccc(C=NNC(=O)c2cc(-c3ccc(C)c(C)c3)n[nH]2)c(O)c1	x	x	x	17	x	x
CCOC(=O)CSc1nnc(CNc2ccc(Cl)cc2)n1Cc1ccccc1	i	-3	2	-1	18	x
CCc1ccccc1NC(=O)CNC(=O)c1cc(C2CC2)nc2c1cnn2C(C)C	+	0	2	-3	-5	x
N=C1C(c2nc3ccccc3s2)=C(O)CN1C1CCC(O)CC1 (stereo not given)	x	3	-2	-2	x	x
CC[C@@]1(C(=O)OC)N[C@H](CN(C)S(=O)(=O)c2ccc(OC(F)(F)F)cc2)[C@@H]2C(=O)N(C)C(=O)[C@@H]21	i	x	1	3	1	x

Bioassay records: PubChem BioAssay, several laboratories
